# Test results from ChEMBL document CHEMBL4130438, “6,7-Seco-ent-Kauranoids Derived from Oridonin as Potential Anticancer Agents” (J Nat Prod, 2017).
# Active and inactive are the calls of the source. The calls are words filed in the database; no cut-off is given here.
# Tests used:
# Bel-7402 [1] = test: Antiproliferative activity against human Bel7402 cells after 72 hrs by MTT assay; type: functional, cell-based; details: Bel-7402, 72 h
# Outline: (§1)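 Cells pre-incubated 24 h at 37 °C, 5% CO2 in 96-well plates, then exposed to a range of compound concentrations (DMSO ≤0.25%) for 72 h. Viable cells read by MTT colour at 570 nm. Performed in quadruplicate, repeated three times. IC50 reported as means ± SD, n = 3.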
# K562 = test: Antiproliferative activity against human K562 cells after 72 hrs by MTT assay; type: functional, cell-based; details: K562, 72 h; outline: as §1
# MGC-803 = test: Antiproliferative activity against human MGC803 cells after 72 hrs by MTT assay; type: functional, cell-based; details: MGC-803, 72 h; outline: as §1
# MCF7 [2] = test: Antiproliferative activity against human MCF7 cells after 72 hrs by MTT assay; type: functional, cell-based; details: MCF7, 72 h; outline: as §1
# Bel-7402 [3] = test: Cytotoxicity against human Bel7402 cells assessed as decrease in cell viability after 24 hrs by LDH release assay; type: functional, cell-based
# Outline: (§2)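 MCF-7 and Bel-7402 cells seeded at ~5 × 10^3 per well for 24 h, then exposed to compounds. LDH released into the medium measured with CytoTox-ONE reagent (10 min, ambient temperature) followed by stop solution. Fluorescence read at ex 560/em 590 nm.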
# KB 3-1 = test: Antiproliferative activity against human KB-3-1 cells after 48 hrs by MTT assay; type: functional, cell-based
# Homo sapiens = species: Homo sapiens; test: Antiproliferative activity against human KB/CP4 cells after 48 hrs by MTT assay; type: functional, cell-based
# MCF7 [4] = test: Cytotoxicity against human MCF7 cells assessed as decrease in cell viability after 24 hrs by LDH release assay; type: functional, cell-based; outline: as §2
# H22 = test: Antitumor activity against […] cells xenografted in ICR mouse assessed as inhibition of tumor volume at 20 mg/kg, iv qd administered for 14 consecutive days measured every 2 days relative to control; type: functional; details: 14 days
# Outline: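 Male ICR mice, five weeks old, implanted s.c. in the right flank with 1 × 10^6 H22 cells. After 7 days, randomised into groups of eight. Given i.v. once daily for 14 days, 10 or 20 mg/kg in 10% DMF/2% poloxamer/88% saline; negative controls received 0.9% saline i.v., positive control 20 mg/kg oridonin. Body weight and tumour volume (L × W²/2) recorded every 2 days. Tumours excised and weighed at sacrifice; inhibition (%) = (1 − treated/control mean tumour weight) × 100.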
IC50 (Bel-7402 [1]) [µM],IC50 (K562) [µM],IC50 (MGC-803) [µM],IC50 (MCF7 [2]) [µM],SMILES,Activity (Bel-7402 [3]),Activity (KB 3-1),Activity (Homo sapiens),Activity (MCF7 [4]),inhibition in vivo at 20 mg/kg (H22) [%]
1.3,1.9,2.8,2,C=C1C(=O)[C@@]23C(=O)OC[C@]4(C=CCC(C)(C)[C@H]4C=O)[C@@H]2CC[C@@H]1[C@H]3OS(C)(=O)=O,,,,,
3.6,0.55,2.4,1.1,C=C1C(=O)[C@@]23C(=O)OC[C@]4(C=CCC(C)(C)[C@H]4C=O)[C@@H]2CC[C@@H]1[C@H]3OC(=O)c1cccc(C)c1,,,,,
2.2,4.5,3.2,3.7,C=C1C(=O)[C@@]23C(=O)OC[C@]4([C@@H](OS(C)(=O)=O)CCC(C)(C)[C@H]4C=O)[C@@H]2CC[C@@H]1[C@H]3OC(=O)CCCC,,,,,
0.84,0.78,1.3,1.2,C=C1C(=O)[C@@]23C(=O)OC[C@]4(C=CCC(C)(C)[C@H]4C=O)[C@@H]2CC[C@@H]1[C@H]3OC(=O)c1ccco1,,,,,
> 10,1,7.3,6.4,C=C1C(=O)[C@@]23C(=O)OC[C@]4(C=CCC(C)(C)[C@H]4C=O)[C@@H]2CC[C@@H]1[C@H]3OC(=O)c1ccc([N+](=O)[O-])cc1,,,,,
2.5,4.2,3,6.4,C=C1C(=O)[C@@]23C(=O)OC[C@]4(C=CCC(C)(C)[C@H]4C=O)[C@@H]2CC[C@@H]1[C@H]3O,inactive,Active,Active,inactive,
> 10,> 10,> 10,> 10,C=C1C(=O)[C@@]23C(=O)OC[C@]4([C@@H](OS(C)(=O)=O)CCC(C)(C)[C@H]4C=O)[C@@H]2CC[C@@H]1[C@H]3O,,,,,
7.1,1.2,7.3,3.4,C=C1C(=O)[C@@]23C(=O)OC[C@]4(C=CCC(C)(C)[C@H]4C=O)[C@@H]2CC[C@@H]1[C@H]3OC(=O)CC,,,,,
2.7,3.2,3.9,3.9,C=C1C(=O)[C@]23[C@H](O)[C@H]1CC[C@H]2[C@@]12CO[C@@]3(O)[C@@H](O)[C@@H]1C(C)(C)CC[C@@H]2OS(C)(=O)=O,,,,,
4.6,> 10,> 10,> 10,C=C1C(=O)[C@@]23C(=O)OC[C@]4([C@@H]5O[C@@H]5CC(C)(C)[C@H]4C=O)[C@@H]2CC[C@@H]1[C@H]3O,,,,,
2.2,5.5,4.3,3.3,C=C1C(=O)[C@@]23C(=O)OC[C@]4(C=CCC(C)(C)[C@H]4C=O)[C@@H]2CC[C@@H]1[C@H]3OC(=O)CCCC,,,,,
5.1,1.4,2.9,2.2,C=C1C(=O)[C@@]23C(=O)OC[C@]4(C=CCC(C)(C)[C@H]4C=O)[C@@H]2CC[C@@H]1[C@H]3OC(=O)/C=C/c1cccc([N+](=O)[O-])c1,,,,,
3.1,6.2,4.5,5.5,C=C1C(=O)[C@@]23C(=O)OC[C@]4([C@@H](OS(C)(=O)=O)CCC(C)(C)[C@H]4C=O)[C@@H]2CC[C@@H]1[C@H]3OC(=O)c1ccc(F)cc1,,,,,
1.3,2.9,2.8,3.5,C=C1C(=O)[C@@]23C(=O)OC[C@]4(C=CCC(C)(C)[C@H]4C=O)[C@@H]2CC[C@@H]1[C@H]3OC(=O)c1cnccn1,,,,,
1.5,1.3,0.95,1.5,C=C1C(=O)[C@@]23C(=O)OC[C@]4(C=CCC(C)(C)[C@H]4C=O)[C@@H]2CC[C@@H]1[C@H]3OC(=O)/C=C/c1ccccc1,,,,,
3.8,1.2,8.8,9.5,C=C1C(=O)[C@@]23C(=O)OC[C@]4([C@@H](OS(C)(=O)=O)CCC(C)(C)[C@H]4C=O)[C@@H]2CC[C@@H]1[C@H]3OS(C)(=O)=O,,,,,
1.1,1.7,3.4,2.9,C=C1C(=O)[C@@]23C(=O)OC[C@]4([C@@H](OS(C)(=O)=O)CCC(C)(C)[C@H]4C=O)[C@@H]2CC[C@@H]1[C@H]3OC(=O)c1ccco1,,,,,
> 10,5.1,4.5,9.1,C=C1C(=O)[C@]23[C@H](O)[C@H]1CC[C@H]2[C@@]12CO[C@]3(O)[C@@H](O)[C@@H]1C(C)(C)CC[C@@H]2O [ORIDONIN],,,,,51.2
0.57,0.63,0.95,1,C=C1C(=O)[C@@]23C(=O)OC[C@]4(C=CCC(C)(C)[C@H]4C=O)[C@@H]2CC[C@@H]1[C@H]3OC(C)=O,,,,,
